Experimental findings from the M2OR odorant receptor database are described below.

Structures are written as SMILES.
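Further: active if original authors judged signal statistically different from baseline.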

For the assay, the target named is T1, OR1A2 (Homo sapiens) (UniProt Q9Y585).
T1 sequence (whole entry): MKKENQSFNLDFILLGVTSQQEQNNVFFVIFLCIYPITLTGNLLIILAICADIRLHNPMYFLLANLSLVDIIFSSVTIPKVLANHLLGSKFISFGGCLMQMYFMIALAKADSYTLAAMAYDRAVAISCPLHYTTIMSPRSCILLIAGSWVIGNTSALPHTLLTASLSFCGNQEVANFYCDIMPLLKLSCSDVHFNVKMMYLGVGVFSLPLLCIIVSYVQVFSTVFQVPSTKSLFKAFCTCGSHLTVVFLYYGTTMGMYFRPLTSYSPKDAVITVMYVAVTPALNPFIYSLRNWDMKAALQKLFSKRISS
Particulars: stereoisomer not certain. A digest of the protocol: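 Transient luciferase assays in mammalian cell lines were common, though methods varied by source. The values come from published papers and their supplementary material, with extra details from the original authors when needed. Responsive refers to a measured signal the original authors judged statistically different from baseline, and non-responsive (inactive) to the remainder.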
As for `CSCCC=O`, the “odorant receptor agonist call” value was “inactive”.
As for `CCc1nccnc1CC`, the “odorant receptor agonist call” value was “inactive”.
For `CC(C)=CCCC(C)CC(=O)O` (stereo not drawn) the value was “inactive”; for `C=C(C)C1CC=C(C)CC1` (stereo not drawn), “active”.
For `CCC=CCCC=CC=O` the value was “inactive”; for `CCCCCCO`, “inactive”; for `CSCCCO`, “inactive”.
For `CCCCCC=CCCC=O` the value was “active”; for `CCCCCO`, “inactive”; for `CC(=O)CCc1ccc(O)cc1`, “inactive”.
Take `CCCCCCCCO`: the “odorant receptor agonist call” value is “active”.
With `Cc1cnccn1`, the “odorant receptor agonist call” value is “inactive”.
With `CC(=O)OCCC(C)C`, the “odorant receptor agonist call” value was “inactive”.
For `CC(C)C12CCC(C)(CC1)O2` the value was “inactive”; for `CCCC(C)C=O` (stereo not drawn), “inactive”.
For `CCCCC=CC=CC=O` the value was “inactive”.
For `CCCCS` the value was “inactive”; for `CCCCCCCO`, “inactive”.
In the case of `CC(C)=CCCC(C)=CCCC(C)=CCO`, the “odorant receptor agonist call” value was “inactive”.
For `CCCCCCC=CC=O` the value was “inactive”; for `CCCCCCCC=CC=CC=O`, “inactive”; for `Cc1nccnc1C`, “inactive”.
For `CCCCCCCC(=O)[O-].[H+]` the value was “inactive”; for `CC1CCC(C(C)C)C(=O)C1` (stereo not drawn), “inactive”; for `O=C([O-])CCCCC(=O)[O-].[H+].[H+]`, “inactive”.
With `C=C(C)C1CC=C(C)C(OC(C)=O)C1` (stereo not drawn), the “odorant receptor agonist call” value was “inactive”.
For `CC1(C)C2CC=C(C=O)C1C2` (stereo not drawn) the value was “inactive”.
Consider `C=C(C)C1CC=C(C)C(O)C1` (stereo not drawn), for which the “odorant receptor agonist call” value is “active”.
